This note sets out measurements from ChEMBL document CHEMBL1127811, “Inhibitors of cholesterol biosynthesis. 2. Hypocholesterolemic and antioxidant activities of benzopyran and tetrahydronaphthalene analogues of the tocotrienols” (J Med Chem, 1994).

For one data set, the system named is HepG2. Description: In vitro inhibition of cholesterol biosynthesis in Hep G2 cells. It is filed as functional, Homo sapiens. More on the design: concentration or dose not given beside the values. Summed up: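 HepG2 human hepatoma cells incubated 4 h with compound at 10 μM, DMSO vehicle controls. Mean % inhibition vs controls, SD ≤ ±10%, n ≥ 8.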
Data set [1] is filed under the species Gallus gallus. The experiment in a line: (§1) Hypocholesterolemic activity in 6-week old male mormocholesterolemic chickens using experiment 3. It is filed as functional. Summed up:
(§2)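 Male chickens, 6 weeks old. Test compound mixed at 50 ppm into a corn-soybean control diet; controls get the diet alone. After the feeding period, birds are fasted 36 h and refed 48 h before sacrifice. Serum total, LDL and HDL cholesterol (mg/100 mL) and triglycerides measured; expressed as mean ± SD and percent of control, n = 6–12 per group.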

The species entered for data set [2] is Gallus gallus. Description: (§3) Hypocholesterolemic activity in 6-week old male mormocholesterolemic chickens using experiment 4. It is filed as functional. Summed up:
(§4)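 Six-week-old male chickens fed corn-soybean control diet with test compound at 50 ppm. Birds fasted 36 h, then refed 48 h before sacrifice. Serum total, LDL and HDL cholesterol and triglycerides measured (mg/100 mL), HDL/total ratio computed. Means ± SD, n = 6–12 per group, also as % of control. Significance p < 0.01 within each study.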

Data set [3] deals with T1, 3-hydroxy-3-methylglutaryl-coenzyme A reductase (Homo sapiens) (UniProt P04035).
T1 sequence (whole entry): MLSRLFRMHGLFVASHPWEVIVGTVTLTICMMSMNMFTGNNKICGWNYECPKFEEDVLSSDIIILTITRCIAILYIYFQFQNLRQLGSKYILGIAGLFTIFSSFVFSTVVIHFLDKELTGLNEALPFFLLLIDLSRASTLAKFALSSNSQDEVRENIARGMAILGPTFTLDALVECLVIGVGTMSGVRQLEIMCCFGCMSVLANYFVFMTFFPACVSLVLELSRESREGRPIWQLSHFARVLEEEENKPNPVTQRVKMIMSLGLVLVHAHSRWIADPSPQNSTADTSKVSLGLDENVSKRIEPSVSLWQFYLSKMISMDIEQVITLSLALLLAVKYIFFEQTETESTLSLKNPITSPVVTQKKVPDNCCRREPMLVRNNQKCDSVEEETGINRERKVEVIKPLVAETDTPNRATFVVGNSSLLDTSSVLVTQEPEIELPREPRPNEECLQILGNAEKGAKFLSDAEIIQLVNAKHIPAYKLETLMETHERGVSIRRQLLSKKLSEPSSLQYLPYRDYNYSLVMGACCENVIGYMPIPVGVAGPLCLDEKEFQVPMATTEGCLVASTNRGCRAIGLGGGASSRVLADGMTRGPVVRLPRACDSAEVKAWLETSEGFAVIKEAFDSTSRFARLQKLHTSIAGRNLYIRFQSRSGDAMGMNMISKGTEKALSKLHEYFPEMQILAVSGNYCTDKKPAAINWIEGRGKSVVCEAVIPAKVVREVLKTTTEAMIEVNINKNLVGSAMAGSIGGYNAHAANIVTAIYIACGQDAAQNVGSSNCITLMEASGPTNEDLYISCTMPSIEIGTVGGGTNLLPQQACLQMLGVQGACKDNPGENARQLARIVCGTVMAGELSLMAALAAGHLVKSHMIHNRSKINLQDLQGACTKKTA
Description: In vitro suppression of HMG-CoA reductase (HMGR) in Hep G2 cells. It is filed as cell-based. Set-up: concentration or dose not given beside the values. The conditions noted are these: HepG2, concentration not given here. Summed up: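 HepG2 cells treated 4 h with compound at 10 μM, DMSO vehicle controls. HMG-CoA reductase activity assayed in microsomal fraction isolated at end of incubation. Mean % suppression vs controls, SD ≤ ±10%, n ≥ 8.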

For data set [4], the species on record is Gallus gallus. Described as §1. It is filed as functional. Summed up: as §4
This is another data set of the same source.

Data set [5] is filed under the species Gallus gallus. Described as §3. Type of data set: functional. Summed up: as §2
This is another data set of the same source.

The species named for data set [6] is Gallus gallus. The experiment in a line: Ratio of HDL/total cholesterol value. Type of data set: functional. Summed up:
as §4

Data set [7] in a line: Compound oxidation potential using cyclic voltametry. It is filed as ADME.
Data set [8] is filed under the species Gallus gallus. Description: (§5) Hypocholesterolemic activity in 6-week old male mormocholesterolemic chickens using experiment 2. It is filed as functional. Summed up:
as §4

The species named for data set [9] is Gallus gallus. The data set is described as §5. Type of data set: functional. Summed up:
as §2
The source holds these as a separate data set.

The species named for data set [10] is Gallus gallus. Description: (§6) Hypocholesterolemic activity in 6-week old male mormocholesterolemic chickens using experiment 1. Type of data set: functional. Summed up:
as §2

The species entered for data set [11] is Gallus gallus. The description is as §6. It is filed as functional. Summed up: as §4
This is another data set of the same source.

Data set [12] in a line: LDL oxidation assay as spectrophotometric determination of TBARS. Type of data set: functional. Summed up: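 LDL (0.5 mg/mL protein stock) in saline/20 mM HEPES with drug in ethanol, oxidised by CuSO4 (4 × 10⁻⁴ M stock), 37 °C, 5 h, in duplicate. Stopped with EDTA; TCA/TBA added, boiled 30 min, A535 read. Malonaldehyde equivalents from tetramethoxypropane standard curve. IC50 = concentration inhibiting 50% TBARS vs ethanol controls.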

Data set [13] is described as follows: Oxidation potential assay as cyclic voltametry; not electrochemically active within scan range. It is filed as functional.

Where “and” joins values, the source holds several entries; their conditions need not be identical. Equal values may be shown once.

Regarding `CC(C)=CCC/C(C)=C/CC/C(C)=C/CCC1CCc2cc(O)c(C)c(C)c2O1` (stereo unspecified), the Inhibition (in general, the drop in the measured response relative to a control, in per cent) with HepG2 was found to be 62%. The same compound came in with an LDL cholesterol in the data set listed under Gallus gallus [1] of 85 mg 100ml-1. For the same compound, in the data set listed under Gallus gallus [2], the HDL cholesterol was 97 mg 100ml-1, the Total cholesterol is listed as 178 mg 100ml-1 and the Triglycerides is 83 mg 100ml-1. Moreover, the inhibition – broadly, the share of the control response that was lost under treatment – in [3] was found to be 67%. In the data set listed under Gallus gallus [4], this compound showed an HDL cholesterol of 102 mg 100ml-1, a Total cholesterol of 197 mg 100ml-1 and a Triglycerides of 86 mg 100ml-1. The compound further came in with an LDL cholesterol in the data set filed under Gallus gallus [5] of 76 mg 100ml-1. Further, the Ratio in the data set filed under Gallus gallus [6] was 0.52 and 0.54.

`CC(C)=CCC/C(C)=C/CC/C(C)=C/CCC1(C)CCc2cc(O)ccc2C1` (stereo unspecified): the Inhibition in the data set on HepG2 amounted to 58%. Moreover, the Potential in data set [7] was 1.48. In the data set listed under Gallus gallus [8], this compound showed an HDL cholesterol of 85 mg 100ml-1, a Total cholesterol of 125 mg 100ml-1 and a Triglycerides of 86 mg 100ml-1. The LDL cholesterol in the data set filed under Gallus gallus [9] amounted to 28 mg 100ml-1. Moreover, the Ratio in the data set listed under Gallus gallus [6] is reported as 0.68.

The compound `CC(C)=CCC/C(C)=C/CC/C(C)=C/CCC1(C)CCc2cc(O)c3ccccc3c2O1` (stereo unspecified) came in with an Inhibition in the data set on HepG2 of 57%. This compound displayed a Potential in data set [7] of 0.8. The compound further returned an LDL cholesterol in the data set filed under Gallus gallus [1] of 61 mg 100ml-1. In data set [3], this compound yielded an inhibition of 57%. In the data set filed under Gallus gallus [4], this compound registered an HDL cholesterol of 97 mg 100ml-1, a Total cholesterol of 160 mg 100ml-1 and a Triglycerides of 81 mg 100ml-1. The Ratio in the data set filed under Gallus gallus [6] is on record as 0.61.

In the case of `CC(C)=CCC/C(C)=C/CC/C(C)=C/CCC1(C)CC(=O)c2cc(O)c(C)c(C)c2O1` (stereo unspecified), in the data set with HepG2, the Inhibition is on record as 93%. Moreover, the Potential in [7] worked out at 1.2. In addition, the inhibition in [3] was 16%. For the same compound, the LDL cholesterol in the data set listed under Gallus gallus [10] came to 36 mg 100ml-1. Further, in the data set filed under Gallus gallus [11], the HDL cholesterol is listed as 108 mg 100ml-1, the Total cholesterol is reported as 133 mg 100ml-1 and the Triglycerides amounted to 64 mg 100ml-1. The IC50 (commonly the concentration at which inhibition is half-maximal) in [12] was found to be 2000 nM. In addition, the Ratio in the data set filed under Gallus gallus [6] turned out to be 0.81.

In the data set on HepG2, `CC(C)=CCC/C(C)=C/CC/C(C)=C/CCC1(C)CCc2cc(O)c(C)c(C)c2O1` (stereo unspecified) displayed an Inhibition of 69%. In addition, the Potential in data set [7] was determined as 0.94. Further, the LDL cholesterol in the data set listed under Gallus gallus [1] stood at 51 mg 100ml-1; in the data set filed under Gallus gallus [10] it was 29 mg 100ml-1; in the data set listed under Gallus gallus [5] it was 33 mg 100ml-1. Besides, the HDL cholesterol in the data set filed under Gallus gallus [2] worked out at 85 mg 100ml-1; in the data set filed under Gallus gallus [4], 94 mg 100ml-1; in the data set filed under Gallus gallus [11], 89 mg 100ml-1. Moreover, the Total cholesterol in the data set listed under Gallus gallus [2] is on record as 125 mg 100ml-1; in the data set filed under Gallus gallus [4] it was 151 mg 100ml-1; in the data set listed under Gallus gallus [11], 121 mg 100ml-1. The Triglycerides is 57 mg 100ml-1 in the data set listed under Gallus gallus [2], 83 mg 100ml-1 in the data set listed under Gallus gallus [4] and 62 mg 100ml-1 in the data set filed under Gallus gallus [11]. In [3], this compound had an inhibition of 61%. Also, the concentration for half-maximal inhibition (IC50) in data set [12] is 1800 nM. In addition, the Ratio in the data set filed under Gallus gallus [6] is 0.74 and 0.62 and 0.68.

`CC(C)=CCC/C(C)=C/CC/C(C)=C/CCC1CCc2cc(O)ccc2O1` (stereo unspecified) came in with an Inhibition in the data set with HepG2 of 71%. Besides, in the data set listed under Gallus gallus [8], the HDL cholesterol was 86 mg 100ml-1, the Total cholesterol is recorded as 118 mg 100ml-1 and the Triglycerides is given as 81 mg 100ml-1. The compound also yielded an LDL cholesterol in the data set filed under Gallus gallus [9] of 23 mg 100ml-1. Moreover, in the data set filed under Gallus gallus [6], the Ratio was found to be 0.73.

In turn, `CC(C)=CCC/C(C)=C/CC/C(C)=C/CCC1(C)CCc2ccccc2O1` (stereo unspecified) had an Inhibition in the data set with HepG2 of 45%. Also, the inhibition in data set [3] came to 0%. Further, the Potential result in data set [13] is “Not electrochemically active”.
